Source: PubChem BioAssay
Only some compounds are listed: those with a hit (about 3.1% of all), similar ones and a draw of the others.
CFTR F508del cor = CFTR F508del correction in bronchial cells | activity (quench increase), % at 7.58 µM | hit rate 0.36% among 350,000 | CFBE cells, YFP halide quenching; stimulated with forskolin plus potentiator P3; % fluorescence drop versus neutral controls;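 active means mean added fluorescence quench of at least 8% versus neutral control, with both replicates also reaching 8%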;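 further: cells transiently co-express mutant CFTR-F508del with the halide-sensitive YFP; corrector assay measuring rescue of mutant channel to the surface after 24 h compound exposure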
SIRT5 inh = blocks human SIRT5 desuccinylation of peptide | AID 652115 | inhibition, % at 15 µM | hit rate 1.1% among 330,000 | Purified SirT5, succinyl-peptide AMC, trypsin-coupled fluorescence | Q9NXA8; in the data active means inhibition above about 15%
Target sequence (Q9NXA8 whole entry, looked up): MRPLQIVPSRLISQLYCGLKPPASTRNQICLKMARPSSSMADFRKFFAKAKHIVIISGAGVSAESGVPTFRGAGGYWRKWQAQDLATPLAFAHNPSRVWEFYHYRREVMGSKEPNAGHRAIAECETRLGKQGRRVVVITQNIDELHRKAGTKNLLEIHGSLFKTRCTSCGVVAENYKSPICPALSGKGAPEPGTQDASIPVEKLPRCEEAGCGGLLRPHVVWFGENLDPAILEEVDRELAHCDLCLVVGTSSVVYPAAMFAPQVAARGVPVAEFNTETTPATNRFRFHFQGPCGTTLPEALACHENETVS
S100A4 MyoIIA = blocks human S100A4 binding to myosin IIA peptide; P26447; hit rate 0.14% among 360,000; AID 652163; inhibition, % at 10.7 µM; S100A4/TAMRA-MyoIIA peptide fluorescence polarization;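 active means mean inhibition of at least 70% across replicates, with every replicate also reaching that level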
Target sequence (P26447 whole entry, looked up): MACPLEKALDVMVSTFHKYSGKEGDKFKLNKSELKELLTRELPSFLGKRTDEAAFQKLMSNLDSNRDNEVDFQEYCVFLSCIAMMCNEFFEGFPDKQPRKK
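Test system: S100A4 monomer protein; Medium: HEPES pH 7.2 with CaCl2, KCl, NaCl, DTT, Triton; Probe or stimulus: TAMRA-labelled myosin IIA heavy-chain peptide probe, 5 nM; Doses: one dose per compound; Times: polarization read 5 min after assay mix addition, stable 5–60 min; Benchmarks: neutral control DMSO, positive control TFP.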
ERAP1 HTS inh = blocks human ERAP1 aminopeptidase activity | Q9NZ08 | inhibition, % at 10.7 µM | recombinant ERAP1, Leu-AMC fluorescence, 60 min | hit rate 0.15% among 340,000;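 active means mean replicate inhibition of at least 30%, or all replicates individually reaching that 30% level; inactive means mean below 30% and not every replicate reaching it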;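 further: 0% = neutral control wells and 100% = L-leucinethiol positive control wells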
rRNA inh HTS = selective bacterial rRNA inhibition in E. coli | E. coli WT GFP vs humanized-ribosome RFP mutants, fluorescence, 24 h; hits give low values; DMSO median 0, no signal -100 | GFP signal change (wild-type ribosome), % (concentration not given with the values) | hit rate 1.6% among 350,000;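 active means significant combined selectivity score with lowered wild-type GFP, culture density cut under 30%, mutant RFP and density less affected; inactive means any of these conditions unmet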
* hit, by the source's call.

For C[C@H]1CN([C@@H](C)CO)C(=O)c2cc(-c3ccncc3)cnc2O[C@H]1CN(C)C(=O)c1ccncc1 the results were CFTR F508del cor -1.7, SIRT5 inh 16.2*, S100A4 MyoIIA -10.2, ERAP1 HTS inh 2.0 and rRNA inh HTS 1.0.
Screening COCC(=O)Nc1ccc2c(c1)[C@H]1C[C@@H](CC(=O)NCc3ccc(OC)cc3)O[C@@H](CO)[C@H]1O2 returned CFTR F508del cor -0.9, SIRT5 inh 1.2, S100A4 MyoIIA -3.0, ERAP1 HTS inh -0.2 and rRNA inh HTS 1.8.
Screening CCOC(=O)C1CCN(C2=NC(=O)/C(=C/c3ccc(OC)c(OC)c3)S2)CC1 returned CFTR F508del cor -1.2, SIRT5 inh 4.4, S100A4 MyoIIA -2.8, ERAP1 HTS inh -1.1 and rRNA inh HTS -29.6*.
Screening CCC(=O)NC(=S)Nc1ccc(N2CCOCC2)cc1 returned CFTR F508del cor -1.4, SIRT5 inh -0.9, S100A4 MyoIIA -4.0, ERAP1 HTS inh 14.5 and rRNA inh HTS 8.4.
For C/C=C/c1cnc2c(c1)C(=O)N([C@H](C)CO)C[C@@H](C)[C@H](CN(C)S(=O)(=O)c1cn(C)cn1)O2 the results were CFTR F508del cor 0.4, SIRT5 inh -0.7, S100A4 MyoIIA 10.0, ERAP1 HTS inh 2.1 and rRNA inh HTS 2.0.
`C[C@@H]1CCCCO[C@H](CN(C)C(=O)Nc2cccc3ccccc23)[C@H](C)CN([C@@H](C)CO)C(=O)c2cc(NC(=O)Nc3ccc(F)cc3)ccc2O1` gave CFTR F508del cor -1.4, SIRT5 inh -1.7, S100A4 MyoIIA -20.9, ERAP1 HTS inh -1.3 and rRNA inh HTS 3.0.
`Cc1cc(C)cc(OCC(=O)OCc2cc([N+](=O)[O-])cc3c2OCOC3)c1` gave CFTR F508del cor -0.8, SIRT5 inh -8.7, S100A4 MyoIIA -3.3, ERAP1 HTS inh -3.5 and rRNA inh HTS 2.1.
CSc1nc(N)nc2c1ncn2CC(=O)NCc1ccccc1 was read as CFTR F508del cor 1.0, SIRT5 inh -6.6, S100A4 MyoIIA 5.9, ERAP1 HTS inh 0.2 and rRNA inh HTS 18.0.
For N#Cc1ccc(C(=O)N2CCC3CC2c2cc(-c4ccc(F)cc4)ccc23)cc1 (stereo unspecified) the results were CFTR F508del cor -2.8, SIRT5 inh -3.8, S100A4 MyoIIA 1.7 and rRNA inh HTS -25.6*.
`Cc1ccc(S(=O)(=O)N(C)C[C@@H]2OCc3ccccc3-c3ccccc3C(=O)N([C@H](C)CO)C[C@H]2C)cc1` gave CFTR F508del cor 0.3, S100A4 MyoIIA -7.7, ERAP1 HTS inh 3.1 and rRNA inh HTS -2.0.
For O=C(C[C@@H]1CC[C@H](NC(=O)C2CC2)[C@H](CO)O1)NCc1ccncc1 the results were CFTR F508del cor -1.0, SIRT5 inh 2.3, S100A4 MyoIIA -1.3, ERAP1 HTS inh 1.7 and rRNA inh HTS 0.0.
Cc1ccc(-c2csc3ncn(CC#N)c(=O)c23)cc1C was read as CFTR F508del cor 10.4*, S100A4 MyoIIA -2.3, ERAP1 HTS inh 2.2 and rRNA inh HTS -9.6.
COc1cc(NC(=O)Cc2ccccc2)c(C(=O)O)cc1OC was read as CFTR F508del cor 0.8, SIRT5 inh 4.6, S100A4 MyoIIA -9.5, ERAP1 HTS inh -1.2 and rRNA inh HTS -24.0.
Screening Cc1ccc(S(=O)(=O)Nc2ccc(N(C)C)cc2)cc1 returned CFTR F508del cor -2.2, SIRT5 inh 112.0*, S100A4 MyoIIA -14.2, ERAP1 HTS inh 0.7 and rRNA inh HTS -13.4.
Screening CCc1ccc(C(=O)CSc2nc(C)cc(=O)[nH]2)cc1 returned CFTR F508del cor 2.2, SIRT5 inh -2.5, S100A4 MyoIIA 0.6, ERAP1 HTS inh -7.7 and rRNA inh HTS -27.3*.
Screening O=C(COc1ccc2c(-c3ccccc3)cc(=O)oc2c1)N[C@H](Cc1c[nH]c2ccccc12)C(=O)O returned CFTR F508del cor 1.0, SIRT5 inh 4.9, S100A4 MyoIIA 0.2, ERAP1 HTS inh 1.6 and rRNA inh HTS -22.2.
CN=c1scc(-c2cccs2)n1/N=C/c1ccccc1O was read as SIRT5 inh 1.8, S100A4 MyoIIA 2.6, ERAP1 HTS inh 11.9 and rRNA inh HTS -26.6*.
COC(=O)[C@@H]1[C@@H](CO)[C@@H]2Cn3c(ccc(/C=C/c4ccccc4)c3=O)[C@@H]2N1C(=O)C1CCCC1 was read as SIRT5 inh -83.8, S100A4 MyoIIA -3.5, ERAP1 HTS inh -4.7 and rRNA inh HTS -0.6.
For CCCCOC(=O)c1sc2nc(N3CCOCC3)c3c(c2c1N)CC(C)(C)OC3 the results were CFTR F508del cor -1.2, SIRT5 inh 24.0*, S100A4 MyoIIA 4.9 and rRNA inh HTS 10.6.
Screening O=S(=O)(NC1CCCC1)c1ccc(S(=O)(=O)N(Cc2cccs2)CC2CCCO2)cc1 (stereo unspecified) returned CFTR F508del cor -0.2, SIRT5 inh -4.4, S100A4 MyoIIA -3.6, ERAP1 HTS inh -1.7 and rRNA inh HTS -29.5*.
Screening Cc1cc(C)cc(NC(=O)Cn2nnc(C(=O)NCc3ccc(F)cc3)c2N)c1 returned CFTR F508del cor -1.4, SIRT5 inh 15.6*, S100A4 MyoIIA 0.7, ERAP1 HTS inh -1.5 and rRNA inh HTS 5.6.
For CCC(CC)CN1CCC(CN2C(=S)NC[C@@H]2[C@@H](C)CC)CC1 the results were CFTR F508del cor -2.6, SIRT5 inh 19.1*, S100A4 MyoIIA -5.7, ERAP1 HTS inh 0.2 and rRNA inh HTS 2.4.
COc1ccc(NC(=O)N(C)C[C@H]2Oc3c(NS(C)(=O)=O)cccc3C(=O)N([C@@H](C)CO)C[C@H]2C)cc1 was read as CFTR F508del cor -1.3, SIRT5 inh 32.6*, S100A4 MyoIIA 12.1, ERAP1 HTS inh -0.4 and rRNA inh HTS 1.1.
Screening NC(=O)Cc1ccc(C(=O)c2ccc(Cl)cc2)s1 returned CFTR F508del cor 0.5, SIRT5 inh -3.1, S100A4 MyoIIA -0.2, ERAP1 HTS inh 3.2 and rRNA inh HTS -24.2*.
For O=C(NCCN1CCCCC1)[C@@H]1[C@@H](CO)[C@@H]2Cn3c(cccc3=O)[C@H]1N2C(=O)C1CC1 the results were CFTR F508del cor 1.5, SIRT5 inh -1.2, S100A4 MyoIIA -12.4, ERAP1 HTS inh -1.5 and rRNA inh HTS 3.6.
For CCN(CC)Cc1c(O)ccc2cc(-c3nc4ccccc4n3C)c(=O)oc12 the results were CFTR F508del cor -3.0, SIRT5 inh -109.6, S100A4 MyoIIA 1.8, ERAP1 HTS inh 91.4* and rRNA inh HTS 5.8.
`Cc1noc(C)c1NC(=O)Nc1ccc2c(c1)C(=O)N([C@@H](C)CO)C[C@@H](C)[C@@H](CN(C)C(=O)Nc1ccccc1)OCCCC[C@@H](C)O2` gave CFTR F508del cor -0.5, SIRT5 inh 0.3, S100A4 MyoIIA 8.9, ERAP1 HTS inh -1.1 and rRNA inh HTS -0.4.
